# mABHD4 FP = ABHD4 inhibitors, primary screen, biochemical, fluorescence polarization, mouse; (Lyso)-N-acylphosphatidylethanolamine lipase (Mus musculus), Q8VD66; inhibition, % at 8.92 µM; actives 0.54% (n = 370,000); purified mABHD4, FP-Rh probe fluorescence polarization;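 active means inhibition exceeding the mean over every tested compound plus 3 SD, cut at about 30% in these data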;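 further: 0% = plate median of compound wells and 100% = S159A mutant with DMSO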
# Target sequence (Q8VD66 whole entry, looked up): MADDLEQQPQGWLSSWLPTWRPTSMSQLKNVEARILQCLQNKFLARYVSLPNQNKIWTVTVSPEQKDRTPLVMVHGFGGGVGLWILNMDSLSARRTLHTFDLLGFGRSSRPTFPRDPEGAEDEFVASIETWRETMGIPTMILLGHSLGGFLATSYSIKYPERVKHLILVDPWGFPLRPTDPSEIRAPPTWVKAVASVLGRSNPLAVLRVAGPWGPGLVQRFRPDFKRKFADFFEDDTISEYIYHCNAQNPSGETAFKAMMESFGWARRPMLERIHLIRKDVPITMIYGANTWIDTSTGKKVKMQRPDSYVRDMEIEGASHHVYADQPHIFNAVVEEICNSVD
#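 Doses – 8.92 µM, single dose · Material – wild-type mouse ABHD4 protein · Replication – single well per compound (singlicate) · Measure – percent inhibition of probe binding, normalized to plate controls · Schedule – 45 min compound pre-incubation plus 60 min probe step, 25 °C · Detection – fluorescence polarization with parallel and perpendicular emission, 525/598 nm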
# rCAG binder = binders of r(CAG) RNA repeats, primary screen, biochemical, fluorescence | r(CAG) RNA repeat, TO-PRO-1 dye displacement fluorescence | inhibition, % at 3 µM | actives 1.3% (n = 370,000);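 active means inhibition above the plate cutoff, the mean of all test compounds on that plate plus 3 SD, cut at about 35% in these data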;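 further: 0% = DMSO alone and 100% = 100 µM mitoxantrone as full dye displacement; higher means more dye released from RNA so lower well fluorescence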
# HTRA1 inh = HTRA1 serine protease inhibitors, primary screen, biochemical, fluorescence polarization, HTS; Q92743; recombinant HTRA1, FP-rhodamine activity-based probe; inhibition, % at 5.96 µM; actives 0.5% (n = 340,000); in the data active means inhibition above about 36%;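 further: 0% = enzyme with DMSO and 100% = wells lacking enzyme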
# PRMT1 FP inh = PRMT1 methyltransferase inhibitors, primary screen, biochemical, fluorescence polarization. inhibition, % at 2.79 µM. actives 1.3% (n = 370,000). recombinant PRMT1, activity-based probe fluorescence polarization. AID 652257, 2013. Protein arginine N-methyltransferase 1 (Homo sapiens), Q99873;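 active means inhibition above about 21% made by adding two undisclosed values, limit read from the data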
# SIAE inh = human SIAE inhibitors, primary screen, biochemical, fluorescence polarization, FP-Rh probe, 1536-well HTS; Sialate O-acetylesterase (Homo sapiens), Q9HAT2; SIAE FP-Rh probe binding; inhibition, % at 9.66 µM; actives 0.69% (n = 370,000); AID 1053197, 2014;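 active means inhibition above a cutoff: mean of compounds within the control limits plus 3 SD of those, cut at about 17% in these data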;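 further: 0% = plate median of compound wells and 100% = probe without SIAE protein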
# ABHD4 confirm = ABHD4 inhibitors, retest, confirmation, biochemical, fluorescence polarization, mouse. shares compounds with mABHD4 FP. actives 55% (n = 1,800). inhibition, % at 8.92 µM. purified mABHD4, FP-Rh probe fluorescence polarization;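 active means mean inhibition across replicates above the hit cutoff set in the primary screen, cut at about 30% in these data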;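 further: 0% = wild-type ABHD4 with DMSO and 100% = catalytically dead S159A mutant with DMSO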
# SIAE confirm = human SIAE inhibitors, retest, confirmation, biochemical, fluorescence polarization, FP-Rh probe, triplicate; inhibition, % at 9.66 µM; SIAE FP-Rh activity-based probe; actives 13% (n = 2,300); shares compounds with SIAE inh;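 active means mean inhibition of the replicates above the hit cutoff set in the primary screen, cut at about 17% in these data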;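 further: 0% = SIAE with DMSO and probe and 100% = probe without SIAE; inhibitors lower polarization as more probe stays unbound to SIAE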
# Active calls of the source: *; nt = no result shown; + = active, no number. The list is not random: actives were taken first. Their share in the collection is about 3.3%.
SMILES,mABHD4 FP,rCAG binder,HTRA1 inh,PRMT1 FP inh,SIAE inh,ABHD4 confirm,others
COC(=O)c1c(C)oc2c1cc(NS(=O)(=O)c1ccc(C(=O)O)cc1)c1ccccc12,34*,34,-20,14,-14,21,
O=C(C[C@H]1C[C@H](C(=O)N2CCOCC2)[C@@]2(CCC3CCCC3)c3[nH]c4ccc(Cl)cc4c3CCN2C1=O)NCCCn1ccnc1,-1,6,5,1,-3,nt,
CCOC(=O)C1CCCN(C(=O)C2COc3ccccc3O2)C1 (stereo not drawn),45*,-8,-4,9,108*,-1,SIAE confirm=9
O=C1N=c2ccccc2=C1c1sc(=S)n(-c2ccc(O)cc2)c1O,38*,20,8,17,22*,25,SIAE confirm=6
COc1ccc2c(c1)c(/C=N/Nc1nc3ccccc3[nH]1)c(C)n2C,33*,17,29,6,32*,59*,SIAE confirm=30*
CCNC(=S)N1CCN(Cc2ccccc2)CC1,1,-3,3,-4,2,nt,
COc1ccc(-c2cc(C(=O)N=Nc3c(O)[nH]c4ccccc34)[nH]n2)cc1,-8,25,nt,-2,5,nt,
O=C(O)[C@H]1CC=C[C@H]2CCN(Cc3ccc(Cl)c(Cl)c3)C(=O)[C@@H]12,30*,10,26,8,-5,21,
O=C(NC(=O)c1ccccc1)Nc1ccc(Cl)cn1,-1,-2,4,0,-8,nt,
Cc1ccc(C(=O)Nc2nc3ccccc3[nH]2)cc1,30*,0,-4,1,-6,21,
NNC(=O)c1cc(-c2ccc(N)cc2)nc2ccc(Br)cc12,40*,21,nt,0,3,4,
O=C(C#Cc1ccccc1)Nc1ccccc1F,-4,0,-1,-4,-2,nt,
O=C(NNS(=O)(=O)c1ccc([N+](=O)[O-])cc1)c1ccc2ccccc2c1O,31*,30,5,1,19*,21,SIAE confirm=2
CC(C)Cn1c(N)c(C(=O)CSc2n[nH]c(N)n2)c(=O)n(C)c1=O,0,0,-2,-3,-2,nt,
Cc1cccc(CS(=O)(=O)c2cn(CC(=O)N3CCOCC3)c3ccccc23)c1,2,-2,6,-2,-3,nt,
CCN(CC)S(=O)(=O)c1ccc(C(=O)NCc2ccc3c(c2)cc(C)n3C)cc1,104*,18,0,18,28*,0,SIAE confirm=-4
COc1ccccc1N(C)c1cc2c(c3c1ccn3C)C1CCC2C1 (stereo not drawn),33*,4,nt,1,8,12,
N#CC(=C=[N-])C1=C(C#N)C(c2ccccc2F)C([n+]2ccccc2)C(O)(C2CC2)N1 (stereo not drawn),16,3,-2,3,2,nt,
Cn1c(=O)cc2c3c(c(N4CCCCC4)ccc31)C(=O)c1ccccc1-2,104*,-5,nt,18,53*,100*,SIAE confirm=24*
COc1ccc(N2CCN(c3ccc(NC(=O)/C=C\C(=O)O)cc3)CC2)cc1,36*,7,32,7,18*,-7,SIAE confirm=4
COC(=O)C[C@H]1CC[C@@H]2[C@H](COc3ccc(NC(=O)c4ccccc4OC)cc3C(=O)N2C)O1,-1,-1,nt,-9,4,nt,
CCOC(=O)c1c(-c2ccc(OC)cc2)csc1NC(=O)CCN1C(=O)c2ccccc2C1=O,nt,nt,-25,nt,nt,nt,
O=C(NCc1ccccc1)OCCN1C(=O)CCC12CCC(c1ccccc1)CC2 (stereo not drawn),-4,0,nt,-7,0,nt,
O=C(N/N=C/c1c(O)ccc2ccccc12)c1cccnc1,30*,3,31,-6,27*,32*,SIAE confirm=-4
COc1cc2c3c(c1)/C(=C1/SC(NC(C)=O)=NC1=O)C(=O)N3C(C)(C)C=C2C,38*,14,9,5,25*,27,
SMILES,mABHD4 FP,rCAG binder,HTRA1 inh,PRMT1 FP inh,SIAE inh,ABHD4 confirm,others
COc1ccc(C(=O)/C=C2\C(=O)Nc3ccc(Br)cc32)cc1,12,18,-49,11,6,nt,
CNC(=O)c1ccc(-c2sc3nc(N4CCOCC4)c4c(c3c2N)CCCC4)o1,32*,13,12,8,22*,27,SIAE confirm=5
COC(=O)[C@]12C[C@H](CC(=O)NCc3cccs3)C(=O)N(Cc3ccccc3)C1=C[C@H](C(C)C)O[C@@H]2C1CC1,-7,1,nt,1,0,nt,
CN(C)c1ccc(NC(=O)Nc2ccc3c(c2)c(=O)n(C)n3Cc2ccccc2)cc1,24,11,nt,13,5,nt,
CN(C)c1ccc(NC(=O)Nc2ccc3c(c2)c(=O)n(C)n3Cc2ccc(Cl)cc2)cc1,43*,10,nt,15,27*,26,SIAE confirm=15
CCOC(=O)c1sc(N/N=C/c2ccc(N(C)C)cc2)nc1C,32*,14,18,-4,12,9,
O=C(O)c1ccc(N2CCN(c3ccc(Cl)cc3)CC2)c([N+](=O)[O-])c1,38*,22,-5,-1,3,47*,
CCOC(=O)c1c(C)n2c3c(cc(C)cc13)CCC2,31*,-2,-4,-1,2,-4,
COc1ccc2[nH]c(N=Nc3ccccc3C)c(O)c2c1,6,17,-1,10,9,nt,
CCOC(=O)[C@]12CCCC3=C1N(CCC3)C(=O)[C@@H](CC(=O)NCCCN1CCCC1=O)C2,3,-1,nt,-4,4,nt,
COc1cc(C(=O)Nc2ccc(S(=O)(=O)Nc3cc(C)nc(C)n3)cc2)cc(OC)c1OC,2,7,-13,0,2,nt,
CCCCC#Cc1ccc(C(=O)NNC(=O)Nc2ccccc2)o1,4,2,1,-3,1,nt,
O=C(O)CCN1C(=O)/C(=C/c2cccc(OCc3ccc(F)cc3)c2)SC1=S,10,nt,nt,19,-4,nt,
Nc1[nH]c(C(=O)c2ccccc2)c(-c2ccc(Cl)cc2Cl)c1C(=O)NCCc1c[nH]c2ccccc12,33*,14,nt,2,19*,26,SIAE confirm=15
Cc1ccc(O)c(CP(=O)(c2ccccc2)c2ccccc2)c1,-2,-4,-3,-1,8,nt,
CC(=O)Oc1ccc2c(c1)O/C(=C\c1ccncc1)C2=O,nt,nt,4,nt,nt,nt,
COc1ccccc1-n1c(=O)c2c3c(sc2n2c(=S)[nH]nc12)CCC3,34*,10,-3,4,18*,29,SIAE confirm=4
COc1ccc(-c2oc3c(c2C#CCCCCO)C(OCCO)CC3)cc1 (stereo not drawn),5,3,nt,1,11,nt,
CCOC(=O)C(CNc1ccc(O)cc1)NC(=O)c1ccccc1 (stereo not drawn),84*,15,nt,21,91*,22,SIAE confirm=8

# High-throughput results: PubChem, The Scripps Research Institute Molecular Screening Center
